Source: ChEMBL document CHEMBL1122631, “2,3,4,4a,5,9b-Hexahydro-1H-indeno[1,2-b]pyridines: potential antidepressants” (J Med Chem, 1984)
pIC50: −log10 of the molar value. “And” between values parts separate entries of the source, which are not always exact repeats. Identical values can stand only once.

Tests used:
[1] = Acute toxicity in mice, after intraperitoneal administration.; type: organism-based; details: mouse, in vivo, ip
Procedure, shortened: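 Mice, groups of 10, given compound suspended in 1% methylcellulose ip at 10 mL/kg, then housed with food and water ad libitum. Observed hourly up to 6 h; deaths recorded at 24 and 48 h.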

Mus musculus [2] = assay: Antidepressant activity was measured by the prevention of tetrabenazine (TBZ) induced ptosis in mice after intraperitoneal administration of the compound.; type: functional; details: ip
Procedure, shortened: (§1)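 Mice given compound ip in 1% methylcellulose (10 mL/kg), 30 min before tetrabenazine 40 mg/kg base ip; solvent+TBZ control per test. Ptosis scored 30 min after TBZ (+1 min) as 100/50/0% (closed/half/open), not normalized.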

[3] = Therapeutic index (TI), ratio of LD50 and ED50 (TBZ) in mice after i.p. administration; details: mouse, in vivo, ip
Rattus norvegicus [4] = organism: Rattus norvegicus; assay: Compound was tested for inhibition of uptake of [14C]norepinephrine (NE) into rat brain hypothalamus, in vitro.; type: functional
Procedure, shortened: (§2)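 Rat brain synaptosomes (Whittaker method) incubated with labelled monoamine (1 × 10^-7 mol final) at 37 °C with or without drug. [14C]NE and [14C]5-HT uptake in Krebs-Henseleit bicarbonate pH 7.4 with 11 mmol glucose; [3H]DA uptake in phosphate buffer, corpus striatum synaptosomes. Time: 5 min whole brain, 10 min hypothalamus. Nonspecific binding at 0 °C; membrane filtration, scintillation counting; IC50 from 3–4 concentrations, at least triplicate.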

Rattus norvegicus [5] = assay: Ability to inhibit re uptake of [14C]-5-HT in synaptosomes from rat whole brain, was determined 1 h after intraperitoneal administration of 80 mg of compound.; type: functional
Procedure, shortened: (§3)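 Ex vivo/in vitro: rats dosed orally or ip, killed 1 h later; whole-brain synaptosomes from a pool of n=3 rats; [14C]NE or [14C]5-HT uptake (Krebs-Henseleit bicarbonate, pH 7.4, 11 mmol glucose; 1 × 10^-7 mol labelled amine, 37 °C, 5 min), filtration, scintillation counting; quadruplicate determinations, mean ± SD as % of control-animal uptake.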

Rattus norvegicus [6] = assay: Ability to inhibit re uptake of [14C]5-HT in synaptosomes from rat whole brain, was determined 1 h after peroral administration of 80 mg of compound.; type: functional, organism-based; procedure, shortened: as §3
[7] = Partition coefficient (logP); type: physicochemical; details: octanol/water
Rattus norvegicus [8] = organism: Rattus norvegicus; assay: Compound was tested for inhibition of uptake of [3H]dopamine (DA) into rat corpus striatum, in vitro.; type: functional; procedure, shortened: as §2
Rattus norvegicus [9] = organism: Rattus norvegicus; assay: Compound was tested for inhibition of uptake of [14C]5-HT (5-HT) into rat whole brain, in vitro.; type: functional; procedure, shortened: as §2
Rattus norvegicus [10] = assay: Ability to inhibit re uptake of [14C]norepinephrine in synaptosomes from rat whole brain, was determined 1 h after peroral administration of 80 mg of compound.; type: functional, organism-based; procedure, shortened: as §3
Rattus norvegicus [11] = assay: Ability to inhibit re uptake of [14C]norepinephrine in synaptosomes from rat whole brain, was determined 1 hr after intraperitoneal administration of 80 mg of compound.; type: functional; procedure, shortened: as §3
Mus musculus [12] = assay: Enhancement of spontaneous motor activity (SMA) in mice after oral administration of 1 mg/kg of the compound. Accumulated motility counts during first hour of observation, was reported.; type: functional
Mus musculus [13] = organism: Mus musculus; assay: Percent enhancement of spontaneous motor activity (SMA) was observed. Accumulated motility counts during first hour of observation, was reported.; type: functional
Mus musculus [14] = assay: Enhancement of spontaneous motor activity (SMA) in mice after oral administration of 1 mg/kg of the compound. Accumulated motility counts during second hour of observation, was reported.; type: functional
Mus musculus [15] = assay: Enhancement of spontaneous motor activity (SMA) in mice after oral administration of 0.3 mg/kg of the compound. Accumulated motility counts during second hour of observation, was reported.; type: functional
Mus musculus [16] = organism: Mus musculus; assay: Percent enhancement of spontaneous motor activity (SMA) was observed. Accumulated motility counts during one hour of observation, was reported.; type: functional
Mus musculus [17] = assay: Prevention of tetrabenazine induced ptosis in mice following i.p. administration.; type: functional; details: ip; procedure, shortened: as §1
Mus musculus [18] = organism: Mus musculus; assay: Percent enhancement of spontaneous motor activity (SMA) was observed. Accumulated motility counts during second hour of observation, was reported.; type: functional
Mus musculus [19] = assay: Prevention of tetrabenazine (TBZ)-induced ptosis in mice after intraperitoneal administration.; type: functional, organism-based; procedure, shortened: as §1
[20] = Compound was tested for acute toxicity in mice, after intravenous administration of the compound.; type: organism-based; details: mouse, in vivo
Rattus norvegicus [21] = assay: Ability to inhibit re uptake of [14C]norepinephrine in synaptosomes from rat whole brain, was determined 1 hr after peroral administration of 80 mg of compound.; type: functional; procedure, shortened: as §3
Mus musculus [22] = assay: Prevention of tetrabenazine (TBZ) induced ptosis in mice after intraperitoneal administration; b denotes 'No activity detected up to a dose of one-fifth of the LD ip in mice; type: functional, organism-based; procedure, shortened: as §1

SMILES	LD50 [1] [mg/kg]	ED50 (Mus musculus [2]) [mg/kg]	selectivity ratio [3]	pIC50 (Rattus norvegicus [4])	pIC50 (Rattus norvegicus [8])	pIC50 (Rattus norvegicus [9])	ED50 (Mus musculus [17]) [mg/kg]	further results
COc1ccc([C@@H]2c3ccccc3[C@@H]3[C@H]2CCCN3C)cc1	95	5	19					
Cc1ccc([C@@H]2c3cc(O)ccc3[C@H]3NCCC[C@@H]23)cc1N	210	3	70	7.40	7.00	6.37		Uptake (Rattus norvegicus [5]): > 90%; Uptake (Rattus norvegicus [6]): > 90%; logP [7]: 2.33; Uptake (Rattus norvegicus [10]): > 90% and 83.5% and 88.1%; Uptake (Rattus norvegicus [11]): 80% and > 90% and 87.7%
Nc1ccc([C@@H]2c3ccccc3[C@H]3NCCC[C@@H]23)cc1	50		500	8.13	7.36	< 4.00	0.1	Exploration motility (Mus musculus [12]): 7924; Exploration motility (Mus musculus [13]): -4; Basis motility (Mus musculus [14]): 12001; Basis motility (Mus musculus [15]): 5501; Exploration motility (Mus musculus [16]): 116; Basis motility (Mus musculus [18]): -7
c1ccc([C@@H]2c3ccccc3[C@H]3NCCC[C@@H]23)cc1	27		39	7.74	7.70	~4.00	0.7	
Cc1ccc([C@H]2c3cc(O)ccc3[C@H]3NCCC[C@@H]23)cc1N	67	10						
CN1CCC[C@H]2[C@H](c3ccc(O)cc3)c3ccccc3[C@H]21	178	5	36					
CN1CCC[C@H]2[C@H](c3ccc(N)cc3)c3ccccc3[C@H]21	50		500	6.96	6.62	~4.00	0.1	
Oc1ccc([C@@H]2c3ccccc3[C@H]3NCCC[C@@H]23)cc1	30	2	15					
c1ccc2c(c1)[C@@H](c1ccncc1)[C@@H]1CCCN[C@H]21	20	2	10					
CN1CCC[C@H]2[C@H](c3ccccc3)c3ccccc3[C@H]21	74		185	7.92	7.00	~4.00	0.4	
CCCN1CCC[C@H]2[C@H](c3ccccc3)c3ccccc3[C@H]21	24		30	6.39	6.96	< 4.00	0.8	
COc1cc2c(cc1OC)[C@H]1NCCC[C@H]1[C@H]2c1cccnc1								ED50 (Mus musculus [19]): No activity detected up to a dose of 1/5 LD50 ip in mice; LD50 [20]: 30 mg/kg
CCCCOc1ccc([C@@H]2c3ccccc3[C@H]3NCCC[C@@H]23)cc1	46	1	46					
Nc1ccc([C@H]2c3ccccc3[C@H]3NCCC[C@@H]23)cc1	20			6.74	6.48	4.70	3	
Nc1ccc([C@@H]2c3cc(O)ccc3[C@H]3NCCC[C@@H]23)cc1	150		1500	7.82	7.34	5.80	0.1	Uptake (Rattus norvegicus [5]): > 90%; Uptake (Rattus norvegicus [6]): > 90%; logP [7]: 1.91; Uptake (Rattus norvegicus [21]): > 90%
Cc1ccc([C@@H]2c3ccccc3[C@@H]3[C@H]2CCCN3C)cc1	232		77	7.19	7.05	< 4.00	3	Uptake (Rattus norvegicus [5]): > 90%; Uptake (Rattus norvegicus [6]): > 90% (2×) and 88.1%; logP [7]: 3.83; Uptake (Rattus norvegicus [10]): > 90% (2×) and 76.3%
Cc1ccc([C@@H]2c3cc(O)ccc3[C@H]3NCCC[C@@H]23)cc1	67	1	67	7.51	7.77	6.55		Uptake (Rattus norvegicus [5]): > 90% and 84.9%; Uptake (Rattus norvegicus [6]): 90.4% and 86.9%; logP [7]: 3.13; Uptake (Rattus norvegicus [10]): > 90%; Uptake (Rattus norvegicus [11]): 68.2% and 62%
COc1ccc2c(c1)[C@H](c1ccc(C(C)C)cc1)[C@@H]1CCCN[C@H]21	37							ED50 (Mus musculus [22]): No activity detected up to a dose of 1/5 LD50 ip in mice
CCCCOc1ccc([C@@H]2c3ccccc3[C@@H]3[C@H]2CCCN3C)cc1	134	10	14					
